Measured values as given in ChEMBL document CHEMBL1764990, “Caffeic acid phenethyl ester inhibits PDGF-induced proliferation of vascular smooth muscle cells via activation of p38 MAPK, HIF-1α, and heme oxygenase-1” (J Nat Prod, 2011).
The source made the active and inactive calls. The calls are words filed in the database; no cut-off is given here.

Key:
VSMC [1] = test: Inhibition of PDGF-stimulated rat VSMC proliferation after 24 hrs; assay type: functional
Outline: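 Quiescent rat aortic VSMCs treated with compound (1–10 μM) or vehicle, then stimulated with PDGF (20 ng/mL) for 24 h. Cells were counted; the increase in cell number in vehicle-treated cells was set to 100%.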

VSMC [2] = test: Inhibition of PDGF-induced DNA synthesis in rat VSMC assessed as [3H]thymidine incorporation into DNA at 5 uM treated for 30 mins before 24 hrs of PDGF challenge; assay type: functional
Outline: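 Quiescent rat aortic VSMCs (starved 48 h) pretreated 30 min with 5 μM compound, then stimulated with PDGF-BB (20 ng/mL). Methyl-3H-thymidine (2 μCi/mL) pulse for the last 6 h of 24 h. TCA-insoluble radioactivity measured after NaOH solubilisation.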

[3] = Cytotoxicity against rat VSMC assessed as cell viability at >25 uM after 48 hrs by trypan blue exclusion assay; assay type: cell-based; conditions: VSMC (vascular smooth muscle cells), read-out: Activity
Outline: (§1)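 Cultured rat aortic VSMCs exposed to compound for 48 h. Viability by trypan blue exclusion, with cell morphology and detachment also noted.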

[4] = Cytotoxicity against rat VSMC assessed as morphological changes at >25 uM after 48 hrs by trypan blue exclusion assay; outline: as §1
[5] = Cytotoxicity against rat VSMC assessed as detachment of the cells at >25 uM after 48 hrs by trypan blue exclusion assay; assay type: cell-based; outline: as §1
[6] = Cell cycle arrest in PDGF-induced rat VSMC assessed as accumulation at G0/G1 phase at 5 uM treated for 30 mins followed by induced with PDGF for 28 hrs by propidium iodide staining by flow cytometry; assay type: functional, cell-based
Outline: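 Quiescent rat aortic VSMCs pretreated 30 min with 5 μM compound, then stimulated with PDGF (20 ng/mL) for 28 h. Nuclei stained with propidium iodide; cell-cycle distribution by flow cytometry. n = 3.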

VSMC [7] = test: Induction of cell cycle arrest in rat VSMC at G1 phase assessed as inhibition of retinoblastoma protein phosphorylation treated for 30 mins before 12 hrs of PDGF challenge by Western blot analysis; assay type: functional, cell-based
VSMC [8] = test: Inhibition of rat VSMC proliferation at 5 uM; assay type: functional
Rattus norvegicus [9] = organism: Rattus norvegicus; test: Inhibition of TNFalpha-induced NF-kappaB binding activity in rat VSMC at 5 uM pretreated for 30 mins before 45 mins of TNFalpha stimulation by gel shift assay
Outline: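 Rat aortic VSMCs in six-well plates preincubated 30 min with vehicle or compound, then treated with TNF-α (10 ng/mL). NF-κB DNA binding in nuclear extracts measured by electrophoretic mobility shift assay.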

Rattus norvegicus [10] = organism: Rattus norvegicus; test: Inhibition of NF-kappaB activation in rat VSMC at 5 uM
VSMC [11] = test: Inhibition of p38 phosphorylation in PDGF-stimulated rat VSMC at 5 uM treated for 30 mins before 10 mins of cell stimulation by Western blot analysis; assay type: cell-based
Outline: (§2)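 Quiescent rat aortic VSMCs (serum-free DMEM 24 h) pretreated 30 min with vehicle or 5 μM compound, then stimulated with PDGF (20 ng/mL) for 10 min. Total lysates analysed by Western blot for phospho-AKT, ERK, JNK, STAT3 and p38, with tubulin or actin.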

[12] = target: Mitogen-activated protein kinase 1 and 3 (ERK2 and ERK1) (Rattus norvegicus) (UniProt P63086+P21708); test: Inhibition of ERK1/2 phosphorylation in PDGF-stimulated rat VSMC at 5 uM treated for 30 mins before 10 mins of cell stimulation by Western blot analysis; outline: as §2
[13] = target: Mitogen-activated protein kinase 8 (Rattus norvegicus) (UniProt P49185); test: Inhibition of JNK1/2 phosphorylation in PDGF-stimulated rat VSMC at 5 uM treated for 30 mins before 10 mins of cell stimulation by Western blot analysis; assay type: cell-based; outline: as §2
VSMC [14] = test: Inhibition of AKT phosphorylation in PDGF-stimulated rat VSMC at 5 uM treated for 30 mins before 10 mins of cell stimulation by Western blot analysis; assay type: cell-based; outline: as §2
[15] = target: Signal transducer and activator of transcription 3 (Rattus norvegicus) (UniProt P52631); test: Inhibition of STAT3 phosphorylation in PDGF-stimulated rat VSMC at 5 uM treated for 30 mins before 10 mins of cell stimulation by Western blot analysis; outline: as §2
VSMC [16] = test: Inhibition of tubulin phosphorylation in PDGF-stimulated rat VSMC at 5 uM treated for 30 mins before 10 mins of cell stimulation by Western blot analysis; assay type: cell-based
Rattus norvegicus [17] = organism: Rattus norvegicus; test: Effect on p38 MAPK activation in PDGF-stimulated rat VSMC assessed as phosphorylation at 5 uM treated for 30 mins followed by stimulated with PDGF for 10 mins by immunoblot analysis
Outline: (§3)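 Quiescent rat aortic VSMCs pretreated 30 min with vehicle or 5 μM compound, then stimulated with PDGF for 10 or 60 min. Total lysates immunoblotted for phospho-p38 and total p38. Three independent experiments.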

Rattus norvegicus [18] = organism: Rattus norvegicus; test: Effect on p38 MAPK activation in PDGF-stimulated rat VSMC assessed as phosphorylation at 5 uM treated for 30 mins followed by stimulated with PDGF for 60 mins by immunoblot analysis; outline: as §3
VSMC [19] = test: Antiproliferative activity against PDGF-stimulated rat VSMC assessed as inhibition of DNA synthesis at 5 uM after 24 hrs by [3H]-thymidine incorporation assay in presence of p38 kinase inhibitor SB203580; assay type: functional
Outline: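 Rat aortic VSMCs starved 48 h. Treated with compound (5 μM), p38 inhibitor SB203580 (10 μM) and PDGF-BB (20 ng/mL) as indicated. Pulse-labelled with methyl-3H-thymidine (2 μCi/mL) for the final 6 h of 24 h. TCA-precipitated material was dissolved in 0.4 M NaOH and counted. n = 3, Student's t-test.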

VSMC [20] = test: Increase in HO-1 protein expression in rat VSMC at 5 uM after 16 hrs by immunoblot analysis; assay type: functional
Outline: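 Rat aortic VSMCs treated 16 h with vehicle, compound (5 μM) or cobalt protoporphyrin (10 μM). Total lysates immunoblotted for HO-1 and actin. Three independent experiments.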

VSMC [21] = test: Antiproliferative activity against PDGF-stimulated rat VSMC transfected with HO-1 siRNA assessed as growth arrest after 24 hrs by immunoblot analysis; assay type: functional; conditions: in the assay text read “by cell counting” for “by immunoblot analysis”
Outline: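 Rat aortic VSMCs transfected with scrambled or HO-1-specific siRNA, then starved, treated with compound and stimulated with PDGF. Cells were counted after 24 h. HO-1 knockdown was checked by immunoblot. n = 3, Student's t-test.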

VSMC [22] = test: Decrease in basal ROS level in PDGF-stimulated rat VSMC at 5 uM pretreated with compound for 30 mins measured after upto 23 hrs of post stimulation using H2DCF by flow cytometric analysis; assay type: functional
Outline: (§4)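 Quiescent rat aortic VSMCs pretreated 30 min with 5 μM compound or vehicle, then stimulated with PDGF (20 ng/mL). At set times up to 23 h, total intracellular ROS measured by flow cytometry of oxidized H2DCF (H2DCFDA probe). n = 3, ANOVA.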

VSMC [23] = test: Decrease in intracellular ROS level in PDGF-stimulated rat VSMC at 5 uM pretreated with compound for 30 mins measured after upto 23 hrs of post stimulation using H2DCF by flow cytometric analysis; assay type: functional, cell-based; outline: as §4
VSMC [24] = test: Accumulation of HIF-1alpha in PDGF-stimulated rat VSMC at 5 uM after 4 hrs by immunoblot analysis; assay type: functional
Outline: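 Primary aortic smooth muscle cells from male Sprague-Dawley rats, made quiescent in serum-free DMEM for 24 h. Pretreated with compound or vehicle, then stimulated with PDGF. After 4 h, total cell lysates were immunoblotted for HIF-1α, with actin as loading control.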

VSMC [25] = test: Induction of HO-1 protein expression in rat VSMC at 5 uM measured after 16 hrs in presence of 10 to 100 uM of HIF-1alpha inhibitor […] treated for 15 mins by immunoblot analysis; assay type: functional
Outline: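 Rat aortic VSMCs pretreated 15 min with the HIF-1α inhibitor YC-1 at graded levels (up to 100 μM), then given 5 μM compound or vehicle for 16 h. HO-1 read by immunoblot.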

VSMC [26] = test: Inhibition of PDGF-stimulated rat VSMC proliferation; assay type: functional
VSMC [27] = test: Induction of HO-1 protein expression in Nrf2-deficient PDGF-stimulated rat VSMC; assay type: functional

Chain of Mitogen-activated protein kinase 8 (Rattus norvegicus) (P49185 whole entry): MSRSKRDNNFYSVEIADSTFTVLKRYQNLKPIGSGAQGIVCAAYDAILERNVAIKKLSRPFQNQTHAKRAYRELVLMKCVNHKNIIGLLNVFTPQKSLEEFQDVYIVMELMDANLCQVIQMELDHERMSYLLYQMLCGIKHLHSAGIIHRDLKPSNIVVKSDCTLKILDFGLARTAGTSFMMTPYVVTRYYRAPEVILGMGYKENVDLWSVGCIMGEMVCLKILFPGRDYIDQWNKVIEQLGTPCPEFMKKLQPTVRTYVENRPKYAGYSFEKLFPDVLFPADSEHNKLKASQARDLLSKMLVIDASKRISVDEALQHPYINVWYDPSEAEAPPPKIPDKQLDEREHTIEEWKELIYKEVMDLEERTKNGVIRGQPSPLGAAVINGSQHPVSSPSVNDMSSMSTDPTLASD
Chain of Mitogen-activated protein kinase 1 and 3 (ERK2 and ERK1) (Rattus norvegicus) (P21708 whole entry, looked up): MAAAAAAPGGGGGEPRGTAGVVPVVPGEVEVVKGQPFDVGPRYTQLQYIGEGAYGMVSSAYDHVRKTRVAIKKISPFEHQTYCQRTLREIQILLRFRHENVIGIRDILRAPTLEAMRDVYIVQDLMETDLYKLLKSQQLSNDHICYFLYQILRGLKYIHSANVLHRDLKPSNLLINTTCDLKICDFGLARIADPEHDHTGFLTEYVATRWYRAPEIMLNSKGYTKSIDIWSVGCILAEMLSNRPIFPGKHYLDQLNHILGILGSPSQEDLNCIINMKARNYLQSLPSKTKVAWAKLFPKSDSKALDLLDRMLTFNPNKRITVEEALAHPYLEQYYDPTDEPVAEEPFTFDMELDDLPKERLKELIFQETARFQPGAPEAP
Chain of Mitogen-activated protein kinase 1 and 3 (ERK2 and ERK1) (Rattus norvegicus) (P63086 whole entry, looked up): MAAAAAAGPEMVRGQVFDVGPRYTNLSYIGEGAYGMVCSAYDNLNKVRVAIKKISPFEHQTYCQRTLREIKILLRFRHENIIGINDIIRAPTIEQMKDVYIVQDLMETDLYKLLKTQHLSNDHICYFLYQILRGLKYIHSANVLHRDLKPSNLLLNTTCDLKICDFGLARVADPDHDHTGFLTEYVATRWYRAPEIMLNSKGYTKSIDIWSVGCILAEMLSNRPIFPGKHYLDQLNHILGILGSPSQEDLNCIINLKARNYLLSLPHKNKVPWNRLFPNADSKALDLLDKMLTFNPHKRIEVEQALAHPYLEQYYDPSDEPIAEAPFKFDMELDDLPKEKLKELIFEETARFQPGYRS
Chain of Signal transducer and activator of transcription 3 (Rattus norvegicus) (P52631 whole entry): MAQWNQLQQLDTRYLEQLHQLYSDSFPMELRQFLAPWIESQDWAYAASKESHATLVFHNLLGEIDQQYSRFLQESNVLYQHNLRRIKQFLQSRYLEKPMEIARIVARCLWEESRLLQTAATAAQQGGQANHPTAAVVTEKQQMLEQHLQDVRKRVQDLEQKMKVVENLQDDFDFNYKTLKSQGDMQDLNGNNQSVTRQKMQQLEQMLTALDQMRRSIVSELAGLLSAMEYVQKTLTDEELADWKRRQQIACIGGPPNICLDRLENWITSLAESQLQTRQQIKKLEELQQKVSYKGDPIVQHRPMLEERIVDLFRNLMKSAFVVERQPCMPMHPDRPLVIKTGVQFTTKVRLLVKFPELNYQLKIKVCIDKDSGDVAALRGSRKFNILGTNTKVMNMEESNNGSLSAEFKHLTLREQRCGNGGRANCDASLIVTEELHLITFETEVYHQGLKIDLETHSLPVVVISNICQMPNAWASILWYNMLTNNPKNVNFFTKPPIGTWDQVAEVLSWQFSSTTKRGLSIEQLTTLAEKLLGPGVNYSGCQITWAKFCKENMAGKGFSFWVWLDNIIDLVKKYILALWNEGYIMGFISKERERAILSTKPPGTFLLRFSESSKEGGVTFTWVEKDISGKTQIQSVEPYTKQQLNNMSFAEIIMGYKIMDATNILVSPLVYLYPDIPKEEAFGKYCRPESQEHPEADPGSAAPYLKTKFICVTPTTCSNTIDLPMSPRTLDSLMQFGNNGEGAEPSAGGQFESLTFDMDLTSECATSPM

## O=C(/C=C/c1ccc(O)c(O)c1)OCCc1ccccc1 [CAFFEIC ACID PHENETHYL ESTER]
VSMC [1]
  inhibition: Dose-dependent effect
VSMC [2]
  Activity: Active
[3]
  viability at 48 h: 65%
[4]
  Activity: Toxic
[5]
  Activity: Toxic
[6]
  Activity: Active
VSMC [7]
  inhibition: Active
VSMC [8]
  Activity: Active
Rattus norvegicus [9]
  Activity: inactive
Rattus norvegicus [10]
  Activity: inactive
VSMC [11]
  Activity: inactive
[12]
  Activity: inactive
[13]
  Activity: inactive
VSMC [14]
  Activity: inactive
[15]
  Activity: inactive
VSMC [16]
  Activity: inactive
Rattus norvegicus [17]
  Activity: Active
Rattus norvegicus [18]
  Activity: Active
VSMC [19]
  inhibition: inactive
VSMC [20]
  Activity: Active
VSMC [21]
  growth inhibition (GI): inactive
VSMC [22]
  Activity: Active
VSMC [23]
  Activity: Active
VSMC [24]
  Activity: Active
VSMC [25]
  Activity: inactive
VSMC [26]
  inhibition: Dose-dependent effect
VSMC [27]
  Activity: Active
